# Compound activity deposited in PubChem BioAssay by several laboratories.
# TNAP act mid DEA: activates human TNAP at intermediate phosphate acceptor concentration; P05186; purified TNAP, CDP-star luminescence, 100 mM DEA, 30 min; hits give high values; scale: 0 levamisole-inhibited, 1 vehicle-only enzyme; activation factor at 20 µM; 64,000 tested, under 10 active; AID 813;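 active = activation factor of at least 2 at 20 µM, relative to controls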
# M1 ag: agonists of M1 muscarinic receptor. CHO-M1 cells, Fluo-4 calcium fluorescence, agonist mode; hits give high values. 3% of 64,000 active. B-score at 10 µM. AID 626;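 active = fluorescence rise, raw or as B-score row- and column-corrected plate score, outside the 99.7% band of its plate's samples, either direction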
# S1P1 ag-PAM: activates or potentiates agonism at human S1P1 receptor | P21453 | S1P1 CRE-bla cells, forskolin, beta-lactamase FRET, potentiator mode; S1P1 agonist co-added at EC20, 2 nM; 100% = saturating reference agonist, 0% = basal | activation, % at 9.5 µM | 0.57% of 56,000 active;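 active = activation above a cutoff set at the mean activation of all tested compounds plus 3 SD, cut at about 54% in these data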;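 also: forskolin at 4 µM as EC80 and the EC20 agonist is SEW2871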
# M1 antag: blocks the rat M1 muscarinic receptor response to acetylcholine | CHO-M1 cells, Fluo-4 calcium, ACh EC80 antagonist mode; hits give low values | B-score at 10 µM | 3.4% of 64,000 active | AID 628;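 active = calcium fluorescence response, raw or row-and-column corrected B-score, differing from the plate sample mean either way at a set confidence level, mostly lower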
# D1 allo mod: allosteric modulators of human D1 dopamine receptor; AID 641; B-score at 10 µM; P21728; HEK293 D1, CRE-luciferase, dopamine EC30 potentiation; actives deviate in either direction; 5.9% of 58,000 active;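 active = luminescence count or its row- and column-corrected plate score outside the 99.7% band of the plate's sample wells, on either side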
# Target sequence (P21728 whole entry, looked up): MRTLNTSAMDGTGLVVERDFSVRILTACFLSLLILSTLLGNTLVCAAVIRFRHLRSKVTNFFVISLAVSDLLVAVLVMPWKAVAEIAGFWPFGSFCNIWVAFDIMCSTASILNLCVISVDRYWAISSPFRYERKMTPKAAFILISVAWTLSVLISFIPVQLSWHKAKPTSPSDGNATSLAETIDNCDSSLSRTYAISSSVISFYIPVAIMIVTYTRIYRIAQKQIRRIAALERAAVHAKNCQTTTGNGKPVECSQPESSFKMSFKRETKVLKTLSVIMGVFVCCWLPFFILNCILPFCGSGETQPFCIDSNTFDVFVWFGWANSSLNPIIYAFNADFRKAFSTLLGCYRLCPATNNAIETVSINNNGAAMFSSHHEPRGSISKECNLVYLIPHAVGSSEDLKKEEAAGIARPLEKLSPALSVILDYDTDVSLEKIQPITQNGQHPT
# S1P3 agonist: S1P3 (human) receptor agonism; Q99500; 0.1% of 60,000 active; activation, % at 4.5 µM; S1P3 NFAT-BLA reporter cells, FRET ratio; relative to 1 µM S1P, basal subtracted;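 active = activation above the screen-wide mean plus 3 SD, cut at about 4.5% in these data, passing the limit was not always enough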
#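 Material: Human S1P3 NFAT-BLA reporter CHO cells | Incubation: Overnight plating, 4 h compound 37 °C, 2 h substrate RT | Signal: FRET β-lactamase substrate fluorescence, excitation 405 nm, 460/535 nm emission ratio, background-subtracted | Compound: 4.5 µM final, single dose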
# Numbers stand for hits; – = inactive; · = not tested or not shown. Most compounds without a hit are left out; they make up all but 11% or so of the library.
SMILES,TNAP act mid DEA,M1 ag,S1P1 ag-PAM,M1 antag,D1 allo mod,S1P3 agonist
C=CCn1c(SCCN2CCOCC2)nc2c1c(=O)[nH]c(=O)n2C,–,–,–,–,–,–
c1ccc(CSc2nnc(-c3c[nH]c4ccccc34)o2)cc1,–,–,98,–,–,–
COc1ccc(-c2nn(CC(=O)N(C)C)c(=O)c3ccccc23)cc1,–,–,·,–,–,–
O=C1CS/C(=C/C(=O)c2ccccc2)N1,–,–,–,–,–,–
Cc1ccc(NC(=O)c2ccccc2)s1,–,–,–,–,-5.2,–
COc1ccc2nc(-c3ccccc3)[nH]c2c1,–,–,–,–,-5.3,–
Cc1cc2oc(=O)cc(CN3CCN(Cc4ccccc4)CC3)c2cc1Cl,–,–,–,–,–,–
Cc1ccc(S(=O)(=O)N[C@H](C(=O)N2CCC(C(=O)NCC(=O)O)CC2)C(C)C)cc1,–,–,–,–,–,–
COC(=O)c1ccccc1NC(=O)CC(NCc1ccccc1)C(=O)O (stereo not given),–,–,·,–,2.4,–
CC(CN1CCCC(C(N)=O)C1)c1ccccc1 (stereo not given),–,–,–,–,-3.4,–
CCCCn1c2nc3ccccc3nc2c2c(=N)oc(C)nc21,–,3.95,·,–,6.58,·
Cc1ccc(NC(=O)CCn2c(=O)oc3ccccc32)c(C)c1,–,–,–,–,–,–
O=S(=O)(c1ccc2c(c1)nc(COc1ccc(Cl)cc1)n2CC1CCCO1)N1CCOCC1 (stereo not given),–,–,–,–,–,–
CCCCn1c(=NC(C)=O)c(C#N)cc2c(=O)n3cccc(C)c3nc21,–,21.2,–,–,–,–
CSc1ccccc1NC(=O)c1ccco1,–,–,–,–,–,–
Cc1nc2ccc(C(C(F)(F)F)(C(F)(F)F)C(F)(F)F)cc2[nH]1,–,–,–,–,–,–
C=CCNc1nc2c(c(=O)[nH]c(=O)n2C)n1Cc1cccc(C)c1,–,–,–,–,–,–
CC(=O)c1c(C)[nH]c(C(=O)Nc2ccc3c(c2)OCCO3)c1C,–,–,–,–,-2.7,–
COc1ccc(N=c2scc(-c3ccc(S(=O)(=O)N4CCOCC4)cc3)n2CCCO)cc1,–,–,101,–,–,–
O=C1CN(C(=O)COC(=O)CCC(=O)c2ccc3c(c2)OCCO3)c2ccccc2N1,–,–,–,–,–,–
Cc1ccc(S(=O)(=O)NCCN=C(CN2CCCC2)NS(=O)(=O)c2ccc(C)cc2)cc1,–,–,–,–,–,–
CC12CC(NC(=O)N1c1cccc(C(=O)N3CCN(c4ccccn4)CC3)c1)c1ccccc1O2 (stereo not given),–,–,·,–,–,·
COc1cccc(-n2c(SCC(=O)OC(C)C)nnc2-c2cccnc2)c1,–,–,–,2.7,–,–
O=C(Nc1ccc(N2CCOCC2)cc1)C1CCCN(S(=O)(=O)c2cccc(C(F)(F)F)c2)C1 (stereo not given),–,–,–,–,–,–
COc1cccc(-n2c(Cc3cc(=O)[nH]c(=O)[nH]3)nnc2SCC(=O)N2CCCC2)c1,–,–,–,–,–,–
SMILES,TNAP act mid DEA,M1 ag,S1P1 ag-PAM,M1 antag,D1 allo mod,S1P3 agonist
Cc1c(C(=O)NCc2cccnc2)sc2nc(-c3ccc(F)cc3)cn12,–,–,–,–,-5.8,–
CC(=O)Oc1ccc(N2C(=O)C3C(C2=O)C2(C)C=CC3(C)O2)cc1 (stereo not given),–,·,134.7,·,–,–
Cc1ccccc1CS(=O)(=O)CCC(=O)NCCN1CCN(c2cccc(Cl)c2)CC1,–,–,–,–,-3.6,–
Cc1occc1C(=O)N1CCN(S(C)(=O)=O)CC1,–,–,–,–,–,–
O=C(On1c(-c2ccccc2)nc2ccccc2c1=O)c1ccco1,–,·,·,·,-3.4,·
O=C(COC(=O)C1CCN(S(=O)(=O)c2cccs2)CC1)c1cc2ccccc2o1,–,–,–,–,–,–
O=C(NC(C(=O)c1ccccc1)n1ccc(=O)[nH]c1=O)c1ccccc1 (stereo not given),–,–,–,–,–,–
CCN1CCN(c2ccc(NC(=O)Cc3ccccc3)cc2)CC1,–,–,–,–,-4.7,–
O=C(CC1Nc2ccccc2NC1=O)NCc1cccnc1 (stereo not given),–,–,–,1.4,–,–
Cc1occc1C(=O)N1CCN(c2ccc(Cl)c(Cl)c2)CC1,–,–,69,–,–,–
CN(C)CCCN1C(=O)C(=O)/C(=C(/O)c2ccc3c(c2)OCO3)C1c1ccccn1 (stereo not given),–,–,·,–,–,–
O=C(Nc1ccc(-c2nc3cccnc3s2)cc1)c1ccco1,–,–,–,–,-5,–
COc1ccc(C(=O)Nn2c(SCC(=O)NCc3ccco3)nc3ccccc3c2=O)cc1,–,–,–,–,-9.3,–
c1ccc(-c2noc(-c3cccc4ccccc34)n2)nc1,–,–,·,–,-2.8,–
CCn1c(SCC(=O)NCCOC)nc2sc(C)c(C)c2c1=O,–,–,–,–,–,–
CCN(CC)c1ccc2c(Cl)c(Br)c(=O)oc2c1,–,38,–,–,–,–
Cn1c(O)c(C=Nc2ccc(Cc3ccncc3)cc2)c(=O)n(C)c1=O,–,–,–,–,·,–
CCCn1c(=O)c(C(=O)Nc2nnc(CC)s2)c(O)c2ccccc21,–,–,–,–,–,–
COc1ccc(NC(=O)CSc2nnc(-c3cccs3)n2-c2ccccc2)cc1,–,–,–,–,–,–
Cn1c(=O)[nH]c(=O)c2c1ncn2CCCc1ccccc1,–,–,–,–,–,–
CCN1CCn2c3c(c4cc(Cl)ccc42)CCCC31 (stereo not given),–,–,–,1.8,–,–
CC(C)Oc1cc(O)c2c(=O)c(-c3ccc(O)cc3)coc2c1,–,–,107,–,–,–
Cc1ocnc1C(=O)Nc1ccc(Cl)cc1,–,–,–,–,-1.9,–
Cc1ccccc1-n1nnnc1SCC(N)=O,–,–,–,–,–,–
O=C(Nc1nc2c(s1)CCCC2=O)c1cnccn1,–,–,–,–,–,–
SMILES,TNAP act mid DEA,M1 ag,S1P1 ag-PAM,M1 antag,D1 allo mod,S1P3 agonist
CCc1ccc(S(=O)(=O)NCCc2csc(-c3ccccc3)n2)s1,·,–,65,–,–,–
COc1cc(C2NC(C(=O)O)CS2)ccc1OCc1ccccc1C#N (stereo not given),–,·,–,·,-2.8,–
COc1cc(-c2nc(-c3ccccn3)no2)cc(OC)c1OC,–,–,–,–,·,–
CCOC(=O)N1CCN(C(=O)c2ccc(CS(=O)(=O)c3ccccc3OC)o2)CC1,–,–,–,–,–,–
COc1ccc(C(=O)N2CCN(c3nc4cc(C)ccc4cc3C#N)CC2)c(OC)c1,–,–,–,–,–,–
c1ccc(C(Cc2nc(-c3ccccn3)no2)c2ccccc2)cc1,–,–,–,–,–,11
